High-throughput results from PubChem.
Hits are enriched below; roughly 1.8% of the tested compounds scored in any of these assays.
CHRM5 agonist: agonists of human muscarinic M5 receptor (CHRM5); CHO-K1 hM5 cells, Fluo-8 calcium fluorescence; 0% DMSO wells, 100% maximal acetylcholine response; activation, % at 3 µM; hit rate 0.19% among 360,000; P08912;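 active = activation above the run's mean over test compounds plus 3 SD, cut at about 23% in these data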;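 note: signal is peak over basal fluorescence ratio across the kinetic read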
CHRM4 antagonist: blocks acetylcholine activation of human M4 receptor | inhibition, % at 3 µM | CHO-hM4 cells, ACh EC80, Fluo-8 calcium fluorescence | AID 624125 | hit rate 0.73% among 360,000;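 active = inhibition above its plate's cutoff, the mean inhibition of sample wells plus 3 SD, cut at about 27% in these data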;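 note: 0% = acetylcholine EC80 with DMSO and 100% = DMSO without agonist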
M4 ag: CHRM4 agonism in calcium assay. P08173. CHO-K1 hM4/Gqi5, Fluo-8 calcium fluorescence; vehicle 0%, full acetylcholine response 100%. activation, % at 3 µM. hit rate 0.14% among 360,000. AID 624127;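 active = activation above the run mean over all test wells plus 3 SD, cut at about 32% in these data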;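 note: peak over basal fluorescence ratio per well then scaled between controls; 0% = DMSO wells and 100% = acetylcholine at EC100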
CHRM5 antagonist: antagonists of human muscarinic M5 receptor (CHRM5); inhibition, % at 3 µM; CHO-hM5 cells, Fluo-8 calcium fluorescence, ACh EC80; P08912; AID 624040; hit rate 0.59% among 360,000;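 active = inhibition above a per-plate cutoff, the mean of that plate's test compounds plus 3 SD, cut at about 27% in these data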;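 note: 0% = acetylcholine EC80 with DMSO and 100% = DMSO without agonist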
CHRM5 PAM: potentiates acetylcholine response at human M5 receptor; P08912; AID 624038; activation, % at 3 µM; hit rate 0.3% among 360,000; CHO-K1 hM5, Fluo-8 calcium, ACh EC20 PAM; 0% = ACh EC20, 100% = ACh EC100;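 active = activation above the run cutoff, the mean activation of all test compounds plus 3 SD, cut at about 18% in these data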
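Assay system: CHO-K1 hM5 cells. Also added: acetylcholine at EC20 concentration, added after compound. Dosing: 3 µM, single dose. Times: compound preincubation 140 s before EC20 acetylcholine addition. Signal: Fluo-8 calcium fluorescence. Measure: % activation relative to EC20 and EC100 ACh responses. Repeats: singlicate, one well per test compound.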
CHRM4 PAM: potentiates acetylcholine response at human M4 receptor | CHO-K1 hM4/Gqi5, Fluo-8 calcium fluorescence, ACh EC20; 0% = ACh EC20, 100% = maximal ACh | hit rate 0.4% among 360,000 | activation, % at 3 µM | AID 624126 | P08173;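 active = activation above its plate's cutoff, the mean activation of sample wells plus 3 SD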
Active calls of the source: *.

SMILES | CHRM5 agonist | CHRM4 antagonist | M4 ag | CHRM5 antagonist | CHRM5 PAM | CHRM4 PAM
O=c1[nH]c2ccccc2n1C1CCN(C(c2cccs2)c2nnnn2Cc2ccccc2)CC1 (centres undefined) | 2 | 14 | 10 | 7 | -9 | -5
CCOC(=O)C1(CCOc2ccccc2)CCN(Cc2cccc(O)c2)CC1 | -7 | 5 | 10 | 33* | -18 | -15
Oc1c(Cl)cccc1Cc1cc(Cl)cc(Cl)c1O | 4 | 10 | 10 | 30* | -24 | -3
CN1/C(=C\C=C2C(=O)NC(=O)NC2=O)C(C)(C)c2ccccc21 | 14 | 10 | 17 | 10 | -18 | -17
C[N+]1(C)C2CCC1CC(OC(=O)C(CO)c1ccccc1)C2 (centres undefined) | -10 | 98* | 2 | 99* | -16 | -26
COc1ccc2[nH]c(C)c(CCNCc3cc(OC)c(OC)c(OC)c3)c2c1 | -1 | -6 | 2 | 1 | 7 | 6
C=C[C@@H]1C2=CCOC(=O)C2=CO[C@H]1O[C@@H]1O[C@H](CO)[C@@H](O)[C@H](O)[C@H]1O | 6 | 2 | 1 | 1 | 3 | 4
CC(=O)c1cn(Cc2ccccc2C#N)c2ccccc12 | 8 | 29* | 22 | 37* | -31 | -22
COC(=O)C1=C(c2ccc3ccccc3c2)C[C@@H]2CC[C@H]1N2C | -12 | 2 | 2 | 6 | -5 | 2
C[N+](C)(C)Cc1ccccc1 | 89* | -11 | 7 | 65* | -20 | -6
O=C1OC(c2ccc(Br)cc2)=N/C1=C\N1CC2CC(C1)c1cccc(=O)n1C2 (centres undefined) | -12 | 5 | 0 | -1 | 4 | -6
CC(=O)Nc1cc([As](=O)(O)O)ccc1O | 27* | -5 | 1 | 13 | -13 | 0
CC(C)C(=O)c1cn(Cc2ccccc2C#N)c2ccccc12 | -4 | -1 | 0 | 2 | 4 | 0
CCOC(=O)c1cccc(-[n+]2c(-c3ccccc3)cc(-c3ccccc3)cc2-c2ccccc2)c1 | -12 | 27* | 3 | 24 | -33 | -11
CC(C)C(=O)c1cn(Cc2ccc(C#N)cc2)c2ccccc12 | -6 | -6 | 2 | -1 | 4 | 4
CC1(C)C[C@H]2C=C(C=O)[C@]3(C=O)C[C@]3(C)[C@H]2C1 | 8 | 35* | 3 | -3 | 13 | -13
C#CCN1CCN(c2ccc(F)cc2)CC1 | 1 | -4 | 0 | 10 | -1 | 3
O=c1[nH]c2ccccc2n1C1CCN(Cc2ccc(-c3nc4ccccc4nc3-c3ccccc3)cc2)CC1 | 32* | 6 | 14 | 26 | -22 | 3
NC(Cc1ccccc1)c1nn[nH]n1 (centres undefined) | -2 | -2 | 0 | 30* | -11 | 0
CNCC(O)c1cc(OCc2ccccc2)c(OCc2ccccc2)cc1F (centres undefined) | 2 | 14 | 17 | 8 | 2 | 19
C=CCC1(Nc2ccccc2)CC(C)N(C)CC1C (centres undefined) | -21 | 49* | 1 | 52* | -35 | -51
